Reference: ChEMBL document CHEMBL2176955, “Discovery of the macrocycle 11-(2-pyrrolidin-1-yl-ethoxy)-14,19-dioxa-5,7,26-triaza-tetracyclo[19.3.1.1(2,6).1(8,12)]heptacosa-1(25),2(26),3,5,8,10,12(27),16,21,23-decaene (SB1518), a potent Janus kinase 2/fms-like tyrosine kinase-3 (JAK2/FLT3) inhibitor for the treatment of myelofibrosis and …” (J Med Chem, 2011)
In brackets after ≈: the same amount, converted by molar mass.

Columns and labels:
[1] = target: Non-receptor tyrosine-protein kinase TYK2 (Homo sapiens, UniProt P29597); assay: Inhibition of recombinant TYK2
Sequence of Non-receptor tyrosine-protein kinase TYK2 (P29597 whole entry): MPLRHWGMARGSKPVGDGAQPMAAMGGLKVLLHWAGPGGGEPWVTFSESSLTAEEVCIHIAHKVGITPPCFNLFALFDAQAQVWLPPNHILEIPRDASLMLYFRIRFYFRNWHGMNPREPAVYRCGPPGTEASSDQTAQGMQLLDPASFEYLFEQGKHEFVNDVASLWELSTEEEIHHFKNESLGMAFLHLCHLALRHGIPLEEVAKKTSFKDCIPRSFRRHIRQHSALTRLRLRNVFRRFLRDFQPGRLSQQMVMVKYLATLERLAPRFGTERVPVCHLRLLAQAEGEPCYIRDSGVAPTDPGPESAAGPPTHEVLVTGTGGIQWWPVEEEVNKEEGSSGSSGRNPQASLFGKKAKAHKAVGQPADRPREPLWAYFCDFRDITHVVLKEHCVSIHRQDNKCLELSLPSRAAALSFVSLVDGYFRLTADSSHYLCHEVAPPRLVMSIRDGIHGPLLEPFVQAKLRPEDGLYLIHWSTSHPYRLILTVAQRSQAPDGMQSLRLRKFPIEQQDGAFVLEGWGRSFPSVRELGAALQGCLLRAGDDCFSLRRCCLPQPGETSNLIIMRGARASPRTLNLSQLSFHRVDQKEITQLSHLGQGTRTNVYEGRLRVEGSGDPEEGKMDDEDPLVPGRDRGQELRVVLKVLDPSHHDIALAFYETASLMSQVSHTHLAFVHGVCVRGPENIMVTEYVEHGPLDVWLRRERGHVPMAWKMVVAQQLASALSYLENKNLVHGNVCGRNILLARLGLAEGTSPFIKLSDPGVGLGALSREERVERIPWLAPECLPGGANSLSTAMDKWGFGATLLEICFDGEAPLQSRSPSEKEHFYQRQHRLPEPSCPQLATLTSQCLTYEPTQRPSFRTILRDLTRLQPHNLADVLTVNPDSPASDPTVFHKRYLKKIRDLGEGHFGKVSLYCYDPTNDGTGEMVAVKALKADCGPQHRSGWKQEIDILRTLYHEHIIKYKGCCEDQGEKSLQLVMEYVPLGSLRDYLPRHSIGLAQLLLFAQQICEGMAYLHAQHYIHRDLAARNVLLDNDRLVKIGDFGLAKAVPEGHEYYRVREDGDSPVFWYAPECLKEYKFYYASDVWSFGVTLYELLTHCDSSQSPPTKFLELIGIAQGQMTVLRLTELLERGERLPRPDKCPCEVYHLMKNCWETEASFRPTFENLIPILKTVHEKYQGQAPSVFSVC

[2] = target: T1, Tyrosine-protein kinase JAK3 (Homo sapiens, UniProt P52333); assay: Inhibition of recombinant JAK3 using Poly (Glu,Ala,Tyr) as substrate after 2 hrs by luminescence assay
T1 sequence (P52333 whole entry): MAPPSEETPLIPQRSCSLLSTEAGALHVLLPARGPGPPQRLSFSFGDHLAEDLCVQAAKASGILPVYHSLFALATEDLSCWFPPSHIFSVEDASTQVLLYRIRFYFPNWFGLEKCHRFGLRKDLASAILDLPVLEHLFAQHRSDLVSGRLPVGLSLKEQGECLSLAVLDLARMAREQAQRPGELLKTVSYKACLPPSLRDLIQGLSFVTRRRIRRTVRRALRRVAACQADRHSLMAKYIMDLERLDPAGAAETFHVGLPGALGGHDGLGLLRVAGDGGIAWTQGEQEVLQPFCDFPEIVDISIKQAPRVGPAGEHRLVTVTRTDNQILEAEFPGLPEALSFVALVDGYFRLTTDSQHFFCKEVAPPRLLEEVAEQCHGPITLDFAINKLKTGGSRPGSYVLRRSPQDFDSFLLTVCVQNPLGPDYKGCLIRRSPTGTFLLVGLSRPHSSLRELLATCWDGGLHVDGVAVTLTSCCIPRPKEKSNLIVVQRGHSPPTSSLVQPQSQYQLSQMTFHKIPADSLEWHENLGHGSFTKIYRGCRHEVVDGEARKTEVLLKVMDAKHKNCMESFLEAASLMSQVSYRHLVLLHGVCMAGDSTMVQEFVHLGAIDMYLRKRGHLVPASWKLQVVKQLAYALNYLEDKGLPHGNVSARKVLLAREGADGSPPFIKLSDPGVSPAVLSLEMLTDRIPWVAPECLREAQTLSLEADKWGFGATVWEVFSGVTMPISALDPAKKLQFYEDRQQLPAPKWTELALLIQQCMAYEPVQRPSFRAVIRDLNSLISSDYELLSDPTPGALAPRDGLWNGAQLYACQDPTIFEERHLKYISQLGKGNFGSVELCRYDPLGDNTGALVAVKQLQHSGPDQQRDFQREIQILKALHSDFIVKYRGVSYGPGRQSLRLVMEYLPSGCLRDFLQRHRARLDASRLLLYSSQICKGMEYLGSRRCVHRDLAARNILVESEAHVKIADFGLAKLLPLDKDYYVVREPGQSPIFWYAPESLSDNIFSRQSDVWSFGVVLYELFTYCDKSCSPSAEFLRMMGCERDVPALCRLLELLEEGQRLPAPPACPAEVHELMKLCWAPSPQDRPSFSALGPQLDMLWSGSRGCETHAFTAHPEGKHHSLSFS

[3] = target: Tyrosine-protein kinase JAK1 (Homo sapiens, UniProt P23458); assay: Inhibition of recombinant JAK1 using Poly (Glu,Ala,Tyr) as substrate after 2 hrs by luminescence assay
Sequence of Tyrosine-protein kinase JAK1 (P23458 whole entry): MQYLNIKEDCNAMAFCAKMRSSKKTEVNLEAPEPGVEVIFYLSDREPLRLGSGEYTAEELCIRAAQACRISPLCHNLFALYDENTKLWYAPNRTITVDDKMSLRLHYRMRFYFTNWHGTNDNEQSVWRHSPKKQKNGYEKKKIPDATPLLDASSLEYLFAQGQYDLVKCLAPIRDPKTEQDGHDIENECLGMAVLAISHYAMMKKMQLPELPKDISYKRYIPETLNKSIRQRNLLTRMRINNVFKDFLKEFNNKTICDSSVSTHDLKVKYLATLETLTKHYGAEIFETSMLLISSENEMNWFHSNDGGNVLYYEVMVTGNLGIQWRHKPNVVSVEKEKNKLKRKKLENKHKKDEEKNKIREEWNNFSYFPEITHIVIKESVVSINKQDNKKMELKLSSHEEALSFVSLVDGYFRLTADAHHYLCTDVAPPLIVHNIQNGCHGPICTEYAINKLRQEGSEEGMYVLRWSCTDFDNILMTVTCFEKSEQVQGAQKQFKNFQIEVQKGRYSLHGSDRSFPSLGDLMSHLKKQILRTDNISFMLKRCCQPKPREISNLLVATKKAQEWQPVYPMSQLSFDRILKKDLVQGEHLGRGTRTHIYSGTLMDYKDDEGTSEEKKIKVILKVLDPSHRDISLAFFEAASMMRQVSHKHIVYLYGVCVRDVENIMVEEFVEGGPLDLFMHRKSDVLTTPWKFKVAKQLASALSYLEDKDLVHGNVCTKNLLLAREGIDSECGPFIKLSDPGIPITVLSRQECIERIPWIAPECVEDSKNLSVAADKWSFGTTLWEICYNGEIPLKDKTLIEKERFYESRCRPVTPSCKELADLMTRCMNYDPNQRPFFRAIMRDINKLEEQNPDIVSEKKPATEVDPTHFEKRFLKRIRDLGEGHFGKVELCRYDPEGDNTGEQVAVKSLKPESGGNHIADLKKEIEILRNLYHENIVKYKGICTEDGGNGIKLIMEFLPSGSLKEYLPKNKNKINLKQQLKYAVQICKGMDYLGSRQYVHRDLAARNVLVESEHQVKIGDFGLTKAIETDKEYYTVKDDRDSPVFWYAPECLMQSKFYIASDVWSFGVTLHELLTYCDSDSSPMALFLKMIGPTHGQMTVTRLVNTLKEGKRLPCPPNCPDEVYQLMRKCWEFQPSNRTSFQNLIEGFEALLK
Outline: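 Luciferase-coupled ATP-depletion luminescence assay in 50 mM Hepes pH 7.5 with MgCl₂, MnCl₂, BGP, DTT and orthovanadate, 2 h at room temperature. Conditions per target: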

[4] = target: Tyrosine-protein kinase JAK2 (Homo sapiens, UniProt O60674); assay: Inhibition of recombinant JAK2 using Poly (Glu,Ala,Tyr) as substrate after 2 hrs by luminescence assay
Sequence of Tyrosine-protein kinase JAK2 (O60674 whole entry): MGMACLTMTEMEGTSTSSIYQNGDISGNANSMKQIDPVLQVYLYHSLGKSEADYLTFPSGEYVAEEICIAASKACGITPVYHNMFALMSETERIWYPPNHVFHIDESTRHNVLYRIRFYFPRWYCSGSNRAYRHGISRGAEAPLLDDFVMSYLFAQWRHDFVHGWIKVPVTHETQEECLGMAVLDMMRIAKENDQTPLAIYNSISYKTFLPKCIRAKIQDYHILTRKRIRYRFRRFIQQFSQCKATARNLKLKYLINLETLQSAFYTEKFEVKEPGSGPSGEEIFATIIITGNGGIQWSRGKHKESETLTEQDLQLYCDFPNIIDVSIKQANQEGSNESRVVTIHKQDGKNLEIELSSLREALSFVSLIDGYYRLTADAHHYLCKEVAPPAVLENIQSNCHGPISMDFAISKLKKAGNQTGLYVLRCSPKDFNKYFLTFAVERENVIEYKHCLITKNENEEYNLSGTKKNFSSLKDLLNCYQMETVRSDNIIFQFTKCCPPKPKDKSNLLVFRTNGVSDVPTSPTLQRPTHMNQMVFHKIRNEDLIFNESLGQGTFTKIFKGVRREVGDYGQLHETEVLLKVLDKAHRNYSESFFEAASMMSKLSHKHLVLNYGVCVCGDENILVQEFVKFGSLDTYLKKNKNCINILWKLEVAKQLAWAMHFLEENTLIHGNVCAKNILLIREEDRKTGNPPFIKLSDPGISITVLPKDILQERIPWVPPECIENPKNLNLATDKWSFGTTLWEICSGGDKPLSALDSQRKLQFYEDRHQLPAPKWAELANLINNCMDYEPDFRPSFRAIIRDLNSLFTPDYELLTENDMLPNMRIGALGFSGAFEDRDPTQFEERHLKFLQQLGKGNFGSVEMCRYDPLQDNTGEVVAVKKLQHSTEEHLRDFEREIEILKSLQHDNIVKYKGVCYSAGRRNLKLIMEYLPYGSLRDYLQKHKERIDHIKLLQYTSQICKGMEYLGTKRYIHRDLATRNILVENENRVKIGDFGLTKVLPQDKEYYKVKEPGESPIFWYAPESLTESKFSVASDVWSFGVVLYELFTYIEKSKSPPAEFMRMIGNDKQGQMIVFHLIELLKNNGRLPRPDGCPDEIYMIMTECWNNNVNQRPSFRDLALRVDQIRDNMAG

[5] = target: Cyclin-dependent kinase 2/cyclin A (Homo sapiens, UniProt P24941); assay: Inhibition of recombinant CDK2/Cyclin A using RbinG as substrate after 2 hrs by luminescence assay; type: protein-complex assay
[6] = target: T2, Receptor-type tyrosine-protein kinase FLT3 (Homo sapiens, UniProt P36888); assay: Inhibition of recombinant FLT3 using Poly (Glu,Tyr) as substrate after 2 hrs by luminescence assay
T2 sequence (P36888 whole entry): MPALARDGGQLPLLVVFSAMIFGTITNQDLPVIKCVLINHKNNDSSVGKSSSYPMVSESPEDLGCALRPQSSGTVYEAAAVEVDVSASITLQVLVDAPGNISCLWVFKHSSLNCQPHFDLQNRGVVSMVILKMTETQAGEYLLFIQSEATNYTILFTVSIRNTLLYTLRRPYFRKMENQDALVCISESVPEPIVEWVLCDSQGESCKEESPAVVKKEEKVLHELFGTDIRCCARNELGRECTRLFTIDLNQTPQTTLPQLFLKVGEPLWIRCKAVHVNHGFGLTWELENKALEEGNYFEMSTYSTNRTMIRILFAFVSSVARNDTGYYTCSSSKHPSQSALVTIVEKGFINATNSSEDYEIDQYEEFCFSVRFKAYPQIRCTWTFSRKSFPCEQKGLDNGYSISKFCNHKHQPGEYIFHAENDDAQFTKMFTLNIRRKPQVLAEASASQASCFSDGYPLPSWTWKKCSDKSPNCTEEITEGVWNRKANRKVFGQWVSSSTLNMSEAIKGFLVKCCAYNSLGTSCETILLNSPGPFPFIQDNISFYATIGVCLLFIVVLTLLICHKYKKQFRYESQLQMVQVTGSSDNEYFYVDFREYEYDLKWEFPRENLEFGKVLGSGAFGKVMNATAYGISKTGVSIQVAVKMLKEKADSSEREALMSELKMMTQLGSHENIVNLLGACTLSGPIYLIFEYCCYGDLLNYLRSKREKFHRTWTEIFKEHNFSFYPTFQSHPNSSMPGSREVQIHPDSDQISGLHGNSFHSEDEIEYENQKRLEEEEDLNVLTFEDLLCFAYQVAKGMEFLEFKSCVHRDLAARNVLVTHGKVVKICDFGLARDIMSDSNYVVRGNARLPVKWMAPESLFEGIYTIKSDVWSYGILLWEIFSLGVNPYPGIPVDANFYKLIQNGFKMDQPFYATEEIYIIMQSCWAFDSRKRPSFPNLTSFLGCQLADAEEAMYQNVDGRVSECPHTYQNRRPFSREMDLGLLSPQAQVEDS

[7] = physchem; settings: phosphate buffer saline, pH 7

| Compound | IC50 [1] | IC50 [2] | IC50 [3] | IC50 [4] | IC50 [5] | IC50 [6] | solubility [7] |
| --- | --- | --- | --- | --- | --- | --- | --- |
| CC(=O)N1CCN(c2ccc3cc2COCC=CCOCc2cccc(c2)-c2ccnc(n2)N3)CC1 (mixture of isomers) | 110 nM | 6000 nM | 2800 nM | 120 nM | 6200 nM | 38 nM |  |
| ClCCOc1ccc2cc1COCC=CCOCc1cccc(c1)-c1ccnc(n1)N2 (mixture of isomers) | 470 nM | > 10000 nM | > 10000 nM | 220 nM | > 10000 nM | 76 nM |  |
| C1=CCCOc2cccc(c2)-c2ccnc(n2)Nc2cccc(c2)OCC1 | 5200 nM | > 10000 nM | > 10000 nM | 1200 nM | > 10000 nM | 1100 nM |  |
| Fc1ccc2cc1COCC=CCOCc1cc(ccc1OCCN1CCCC1)Nc1nccc-2n1 (mixture of isomers) |  | 720 nM | 4600 nM | 25 nM | 3250 nM | 40 nM |  |
| CCN(CC)CCC(=O)Nc1cc2cc(c1)Nc1nccc(n1)-c1cccc(c1)COCC=CCOC2 (mixture of isomers) | 18 nM | 390 nM | 1900 nM | 44 nM | 400 nM | 78 nM |  |
| COc1cc2cc(c1OCCN1CCCC1)COCC=CCOCc1cccc(c1)-c1ccnc(n1)N2 (mixture of isomers) | 170 nM |  | 1700 nM | 36 nM | 3400 nM | 6 nM | 154 µg/mL |
| C1=CCOCc2cccc(c2)-c2ccnc(n2)Nc2cc(cc(OCCN3CCCC3)c2)COC1 (mixture of isomers) | 80 nM | 830 nM | 2100 nM | 48 nM | 570 nM | 22 nM | 145 µg/mL |
| C1=CCOCc2cc(ccc2N2CCNCC2)Nc2nccc(n2)-c2cccc(c2)COC1 (mixture of isomers) | 140 nM | 1600 nM | 2500 nM | 83 nM | 3400 nM | 49 nM | 8.79 µg/mL |
| Oc1ccc2cc1COCC=CCOCc1cccc(c1)-c1ccnc(n1)N2 (mixture of isomers) | 170 nM | 1100 nM | 400 nM | 53 nM | 210 nM | 170 nM |  |
| O=C1CCCN1CCOc1ccc2cc1COCC=CCOCc1cccc(c1)-c1ccnc(n1)N2 (mixture of isomers) | 180 nM | 500 nM | 1300 nM | 22 nM | 9400 nM | 140 nM |  |
| C1=CCOCc2cc(ccc2N2CCOCC2)Nc2nccc(n2)-c2cccc(c2)COC1 (mixture of isomers) | 160 nM |  | 8700 nM | 60 nM | > 10000 nM | 32 nM |  |
| CCS(=O)(=O)N1CCN(c2ccc3cc2COCC=CCOCc2cccc(c2)-c2ccnc(n2)N3)CC1 (mixture of isomers) | 140 nM | > 10000 nM | > 10000 nM | 150 nM | > 10000 nM | 150 nM |  |
| COc1ccc2cc1COCC=CCOCc1cccc(c1)-c1ccnc(n1)N2 (mixture of isomers) | 210 nM | 1200 nM | 1900 nM | 70 nM | 860 nM | 190 nM |  |
| COc1ccc2cc1COCC=CCCOc1cccc(c1)-c1ccnc(n1)N2 (mixture of isomers) | 150 nM |  | 3000 nM | 130 nM | > 10000 nM | 310 nM |  |
| C1=CCOc2cccc(c2)Nc2nccc(n2)-c2cccc(c2)OCC1 (mixture of isomers) | 70 nM | > 10000 nM | > 10000 nM | 230 nM | 330 nM | 880 nM | < 10 µg/mL |
| CN(C)CCN(C)c1ccc2cc1COCC=CCOCc1cccc(c1)-c1ccnc(n1)N2 (mixture of isomers) | 71 nM |  | 3600 nM | 77 nM | 88 nM | 31 nM | 171 µg/mL |
| Nc1cc2cc(c1)Nc1nccc(n1)-c1cccc(c1)COCC=CCOC2 (mixture of isomers) |  |  |  | 35 nM | 240 nM | 52 nM | 25 µg/mL |
| O=C1CCN(CCOc2ccc3cc2COCC=CCOCc2cccc(c2)-c2ccnc(n2)N3)C1 (mixture of isomers) | 140 nM | 380 nM | 940 nM | 22 nM | 5800 nM | 67 nM |  |
| COc1ccc2cc1-c1ccnc(n1)Nc1ccc(OCCN3CCCC3)c(c1)COCC=CCOC2 | 620 nM | 7200 nM | 4900 nM | 330 nM | > 10000 nM | 12 nM |  |
| CN1CCN(c2ccc3cc2COCC=CCOCc2cccc(c2)-c2ccnc(n2)N3)CC1 (mixture of isomers) | 190 nM |  | 3600 nM | 41 nM | > 10000 nM | 30 nM | 26.4 µg/mL |
| COc1ccc2cc1COCC=CCOc1cccc(c1)-c1ccnc(n1)N2 (mixture of isomers) | 120 nM |  | 5800 nM | 260 nM | 360 nM | 78 nM | < 10 µg/mL |
| Fc1cnc2nc1-c1cccc(c1)COCC=CCOCc1cc(ccc1OCCN1CCCC1)N2 (mixture of isomers) | 140 nM | 1000 nM | 830 nM | 17 nM | 1550 nM | 15 nM |  |
| Fc1cc2cc(c1)-c1ccnc(n1)Nc1ccc(OCCN3CCCC3)c(c1)COCC=CCOC2 (mixture of isomers) | 36 nM |  | 380 nM | 24 nM | 2000 nM | 8 nM | 2.61 µg/mL |
| OCCN1CCN(c2ccc3cc2COCC=CCOCc2cccc(c2)-c2ccnc(n2)N3)CC1 | 160 nM | 2500 nM | 3100 nM | 84 nM | 3700 nM | 70 nM | 150 µg/mL (≈ 308 µM) |
| C1=CCOCc2cccc(c2)-c2ccnc(n2)Nc2cc(cc(OCCN3CCOCC3)c2)COC1 (mixture of isomers) | 81 nM | 3300 nM | 2400 nM | 96 nM | 2700 nM | 19 nM | 40 µg/mL |
